CHOP inhibitor: inhibitors of CHOP induction in ER stress response | CHO-K1 CHOP-promoter luciferase, tunicamycin-induced, 15-18 h | inhibition, % at 10 µM | hit rate 3.8% among 220,000 | AID 2732;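 active = compounds that reduced the stress-induced luciferase reporter signal by more than about 70% of percent inhibition, limit read from the data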
L major viab: Leishmania major promastigote growth inhibition; Leishmania major promastigotes, resazurin fluorescence viability; inhibition, % at 10 µM; hit rate 9% among 200,000; in the data active = inhibition above about 50%;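 note: promastigotes grown with compound for 44 hours at 28 °C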
Autophagy mod: autophagy modulation, high-content screen. hit rate 0.98% among 190,000. calls only at 10 µM (by protocol). MEF GFP-LC3 puncta imaging; test concentration mostly 10 µM. AID 463193;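 active = percentage of spot-positive cells more than 3 SD above its plate mean, without a fluorescence outlier flag or 80% toxicity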
bCat nuc transl: modulators of beta-catenin nuclear translocation. hit rate 0.3% among 190,000. HeLa beta-catenin nuclear translocation, immunofluorescence imaging. nuclear translocation activity, % at 5 µM. AID 1665;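 active = nuclear translocation activity above 50% at 5 µM, with a well cell count of 50 or more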;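 note: per-cell ratio of nuclear to cytoplasmic median beta-catenin stain intensity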
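Signal – beta-catenin immunofluorescence imaging with DAPI · Test system – human HeLa cell line · Dosing – 5 µM primary single dose, 0.1% DMSO, 0.02–20 µM confirmation series · Measure – % activation, nuclear-to-cytoplasmic median beta-catenin signal ratio per cell · Incubation – 24 h compound exposure at 37°C, 5% CO2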
Dynein cargo inh: dynein cargo transport inhibition | 3617.4 mouse cells, GR-EGFP nuclear translocation imaging; test concentration mostly 20 µM; stimulated with dexamethasone, 1 µM; stronger effect = lower value | z-score, hits read low | hit rate 0.47% among 220,000;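 active = plate z-score of nuclear minus cytoplasmic receptor signal below a set negative limit, without overly bright fluorescence or cell loss, cut at about -3.5 in these data, passing the limit was not always enough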;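 note: z-score of nuclear minus cytoplasmic ring GR-EGFP intensity difference per well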
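Schedule: 48 h induction, then 1 h compound, then 30 min agonist, 37 °C. Buffer or medium: tetracycline-free induction medium containing charcoal-stripped FBS. Reagent: 1.0 µM final dexamethasone stimulus. Evaluation: nuclear versus cytoplasmic GR-EGFP signal, averaged per well. Signal: high-content fluorescence imaging after fixation.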
MT stabilize HCS: microtubule stabilizers in HeLa cells; HeLa tubulin immunostaining HCS, 24 h; share of cells brighter than vehicle mean+2SD; % tubulin-high responders, % at 10 µM; hit rate 0.83% among 200,000; AID 2205;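 active = plate Z-score above 3 for both tubulin-high and condensed-nucleus cell shares, with cell loss under 80%, at 10 µM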;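 note: anti alpha tubulin signal scored within the nucleus-defined area of each cell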
Hits are given with their value; n = inactive; x = not tested or not shown; + = active, no number. Compounds with a hit are over-represented: about 12% of the library has one in this group of screens.

SMILES	CHOP inhibitor	L major viab	Autophagy mod	bCat nuc transl	Dynein cargo inh	MT stabilize HCS
COc1cccc(CN(C(=O)Cn2nnc(-c3ccccc3F)n2)C(C(=O)NC(C)(C)C)c2ccncc2)c1 (centres undefined)	n	n	n	n	n	n
COc1ccc(OC)c(C(c2nnnn2C2CCCC2)N2CCN(c3ccc(F)cc3)CC2)c1 (centres undefined)	n	91.8	n	n	n	n
COc1ccc(NS(=O)(=O)c2cccc(C(=O)NNC(=O)NCCCl)c2)cc1	n	n	n	n	n	n
O=C(O)c1ccc(COc2ccc3c4c(c(=O)oc3c2)CCC4)o1	n	n	n	n	n	n
O=C(CN1C(=O)CCC1=O)Nc1ccc(Cc2ccc(NC(=O)CN3C(=O)CCC3=O)cc2)cc1	n	n	n	n	n	n
CC(C)CCn1c(N)c(S(=O)(=O)c2cccs2)c2nc3ccccc3nc21	x	69.7	n	n	n	n
CC(C)(C)c1ccc(OCC(=O)NCCN2CCCC2)cc1	n	80	n	n	n	n
CC(NC(=O)c1ccc(F)cc1)c1ccc(F)cc1 (centres undefined)	n	56.0	n	x	n	n
CCC(=O)N(Cc1ccco1)c1nc(-c2cc(OC)ccc2OC)cs1	75	n	n	n	n	n
Cc1[nH]c2ccccc2c1/C=N/NC(=O)c1cc(C(C)C)[nH]n1	n	x	x	n	n	x
CCOc1ccc(S(=O)(=O)NN)cc1	n	n	n	n	n	n
O=C(N/N=C/c1ccc([N+](=O)[O-])o1)c1cc2c(ccc3ccccc32)o1	n	99	n	n	n	n
COc1ccccc1CNC(=O)C(C)c1ccc([N+](=O)[O-])cc1 (centres undefined)	n	n	n	n	n	n
COc1cccc(NC(=S)N(Cc2ccccn2)Cc2ccccc2Cl)c1	n	62	n	n	n	n
CCOC(=O)C1=C(C)NC(=S)NC1c1ccc(-c2cccc(Cl)c2C)o1 (centres undefined)	75	n	n	n	n	n
COc1ccc2[nH]c(=O)c(CN(Cc3cccnc3)Cc3nnnn3CC3CCCO3)cc2c1 (centres undefined)	n	x	x	n	n	x
O=C(Nc1ccc(S(=O)(=O)NCc2ccccc2)cc1)Nc1ccc2c(c1)OCO2	84	n	n	n	n	n
O=C(Nc1nc2c(s1)CN(Cc1ccccc1)CC2)c1cccc(S(=O)(=O)N2CCc3ccccc32)c1	n	62	n	n	n	n
Cc1cccc(/C=N/NC(=O)c2cc3c(s2)-c2ccccc2CC3)c1	n	n	n	n	n	34
Cc1cc(C)c(S(=O)(=O)n2c([N+](=O)[O-])cnc2C)c(C)c1	n	n	n	n	n	n
C=CCOc1ccc(C2CC(C)=NN2c2ccccc2)cc1 (centres undefined)	n	n	n	n	n	n
CCc1cc2c(-c3ccccc3)cc(=O)oc2cc1OC(=O)c1cccs1	70	n	n	n	n	n
NCCCC[C@H](NC(=O)C1CCNCC1)c1nnc(CN)o1	n	n	n	n	n	n
CCOC(=O)C1=C(C)OC(N)=C(C(=O)OCC)C1c1cccnc1 (centres undefined)	n	84.5	n	n	n	n
O=C(Nc1nnc(-c2ccc3c(c2)CCCC3)o1)c1c(F)cccc1F	n	n	n	n	n	n
SMILES	CHOP inhibitor	L major viab	Autophagy mod	bCat nuc transl	Dynein cargo inh	MT stabilize HCS
CCOc1ccc(CC(=O)NNC(=S)NCCc2ccccc2)cc1	n	n	n	n	n	n
Cn1cc(CNCC2CCCO2)c(-c2ccc(Oc3ccccc3)cc2)n1 (centres undefined)	n	n	n	n	n	n
CC1(C(=O)NCCN2CCOCC2)C=CCN1C(=O)c1ccccc1 (centres undefined)	n	n	+	n	n	n
Cc1csc2c(=O)sc(NC(=O)c3cccs3)nc12	n	x	x	n	n	x
O=C(c1ccco1)N1CCN(C(=O)N2c3ccccc3Sc3ccccc32)CC1	x	n	+	n	n	13.9
Fc1cccc(Oc2nc3ccccc3n3cccc23)c1	n	n	n	n	n	n
Cc1cccc(OCC(=O)N2CCC(N3CCOCC3)CC2)c1	n	92	n	n	n	n
O=C(NNC(=O)c1ccc([N+](=O)[O-])o1)c1ccccc1	n	98	n	n	n	n
CCOc1ccc(-c2cc(C(=O)N3CCN(c4ccccn4)CC3)c3ccccc3n2)cc1	x	n	n	x	n	24
CCOC(=O)C1=C(C)NC(=S)NC1c1ccco1 (centres undefined)	n	x	x	n	n	x
Nc1ccc(-c2ccc(C(=O)O)s2)cn1	n	n	n	n	n	n
CCOC(=O)c1c(-c2ccc(C)o2)csc1NC(=O)CN1CCN(CC)CC1	n	n	n	n	n	n
O=C(NCCCN1CCOCC1)c1ccc(Br)cc1	n	52	n	n	n	n
COCCCNC(=O)CS(=O)(=O)Cc1nc(-c2ccccc2C)oc1C	n	n	x	n	n	n
Cc1ncc([N+](=O)[O-])n1CC(O)CCl (centres undefined)	n	n	n	x	n	n
CN(C)C=Nc1ncc2c3ccccc3n(CCN(C)C)c2c1C#N	n	98	n	n	n	n
COc1ccc2[nH]cc(CCNS(=O)(=O)c3ccc(NC(C)=O)cc3)c2c1	n	n	+	n	n	n
O=[N+]([O-])c1cccc(-c2ccc(/C=N/Nc3nc(N4CCCCC4)nc(N4CCCCC4)n3)o2)c1	n	90	n	n	n	n
C=CCOc1ccc(/C=N/O)cc1Cl	n	n	n	x	n	n
COc1ccccc1NS(=O)(=O)c1cc(NC(=O)Nc2ccc(Cl)cc2Cl)ccc1N1CCCCC1	n	99	n	x	n	n
ClC(Cl)(Cl)c1nc(N/N=C/c2ccncc2)c2ccccc2n1	n	n	n	n	n	n
Nc1ccccc1CNc1nc(NCCO)nc2c1ncn2CCN1CCOCC1	n	x	x	n	n	x
O=C(Cn1c(C(=O)NCC2CCCO2)cc2sccc21)c1ccccc1 (centres undefined)	n	n	n	n	n	n
COc1cccc(C2=CC(c3cccc(OC)c3OC)n3nnnc3N2)c1 (centres undefined)	x	78.8	n	n	n	22.6
CCN(CC)CCn1nc2c3c(cccc3c1=O)-c1ccccc1-2	n	100.3	n	n	n	n
c1ccc2sc(SCc3ccc(-c4nnco4)cc3)nc2c1	n	n	n	n	n	n
COc1cccc(NC(=O)Nc2ccncc2)c1	n	n	n	n	n	n
O=C(O)/C=C(\Oc1ccccc1)C1(O)CCCCC1	n	x	x	n	n	x
CCc1cccc(CC)c1NC(=O)CN1C2CCCC1CC(NC(=O)Nc1cccc(OC)c1)C2 (centres undefined)	n	n	n	n	n	n

Screens deposited in PubChem BioAssay by several laboratories.
